According to ChEMBL document CHEMBL4699393, “Meridianin D analogues possess antibiofilm activity against Mycobacterium smegmatis” (RSC Med Chem, 2020):
In brackets after ≈: the same amount, converted by molar mass.

Key:
[1] = test system: Mycolicibacterium smegmatis; experiment: Antibiofilm activity against Mycobacterium smegmatis mc2 155 ATCC 700084 assessed as inhibition of biofilm formation measured after 24 hrs by crystal violet reporter assay; format: functional, organism-based; settings: MC2 155 ATCC 700084, 24 h
[2] = test system: Mycolicibacterium smegmatis; experiment: Antibiofilm activity against Mycobacterium smegmatis mc2 155 ATCC 700084 assessed as dispersion of preformed biofilms measured after 24 hrs by crystal violet reporter assay; format: functional, organism-based; settings: MC2 155 ATCC 700084, 24 h
Outline: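 Cultures (48 h) diluted to 0.01 in M9 minimal salts with glucose, MgSO4 and CaCl2 in PVC plates. Biofilm grown stationary at 37 °C for 48 h, washed, then fresh medium with compound added for 24 h at 37 °C. Stained with 0.1% crystal violet 30 min, solubilised in 95% ethanol, OD540 read. Media blanks subtracted. Dispersion calculated against untreated biofilm wells. At least three repeats.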

[3] = test system: Mycolicibacterium smegmatis; experiment: Potentiation of Cefotaxime-induced antibacterial activity against Mycobacterium smegmatis mc2 155 ATCC 700084 assessed as fold reduction in Cefotaxime MIC at 60 uM incubated for 48 hrs by alamarblue dye based broth microdilution method; format: functional
Outline: (§1)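 Inoculum from 48 h cultures set to 5 x 10^5 CFU/mL in 7H9 + ADC and pre-dosed with compound from DMSO stock at fixed concentration. β-lactam two-fold serially diluted from top concentration, with an antibiotic-only control series. Stationary 37 °C for 48 h, then alamarBlue for 8 h. MIC is the lowest blue (non-viable) well. Fold reduction is relative to the antibiotic-only MIC. Duplicates, at least two repeats.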

[4] = test system: Mycolicibacterium smegmatis; experiment: Potentiation of Ceftazidime-induced antibacterial activity against Mycobacterium smegmatis mc2 155 ATCC 700084 assessed as Ceftazidime MIC at 60 uM incubated for 48 hrs by alamarblue dye based broth microdilution method (reference value: 512 ug/ml); format: functional; outline: as §1
[5] = test system: Mycolicibacterium smegmatis; experiment: Potentiation of Cefoxitin-induced antibacterial activity against Mycobacterium smegmatis mc2 155 ATCC 700084 assessed as fold reduction in Cefoxitin MIC at 60 uM incubated for 48 hrs by alamarblue dye based broth microdilution method; format: functional; outline: as §1
[6] = test system: Mycolicibacterium smegmatis; experiment: Potentiation of Ceftazidime-induced antibacterial activity against Mycobacterium smegmatis mc2 155 ATCC 700084 assessed as fold reduction in Ceftazidime MIC at 60 uM incubated for 48 hrs by alamarblue dye based broth microdilution method; format: functional; outline: as §1
[7] = test system: Mycolicibacterium smegmatis; experiment: Potentiation of Cefoxitin-induced antibacterial activity against Mycobacterium smegmatis mc2 155 ATCC 700084 assessed as Cefoxitin MIC at 60 uM incubated for 48 hrs by alamarblue dye based broth microdilution method (reference value: 16 ug/ml); format: functional; outline: as §1
[8] = test system: Mycolicibacterium smegmatis; experiment: Potentiation of Ampicillin-induced antibacterial activity against Mycobacterium smegmatis mc2 155 ATCC 700084 assessed as fold reduction in Ampicillin MIC at 60 uM incubated for 48 hrs by alamarblue dye based broth microdilution method; format: functional; outline: as §1
[9] = test system: Mycolicibacterium smegmatis; experiment: Potentiation of Ampicillin-induced antibacterial activity against Mycobacterium smegmatis mc2 155 ATCC 700084 assessed as Ampicillin MIC at 60 uM incubated for 48 hrs by alamarblue dye based broth microdilution method (reference value: 128 ug/ml); format: functional; outline: as §1
[10] = test system: Mycolicibacterium smegmatis; experiment: Potentiation of Oxacillin-induced antibacterial activity against Mycobacterium smegmatis mc2 155 ATCC 700084 assessed as Oxacillin MIC at 60 uM incubated for 48 hrs by alamarblue dye based broth microdilution method (Rvb =512 ug/ml); format: functional; outline: as §1
[11] = test system: Mycolicibacterium smegmatis; experiment: Potentiation of Cefotaxime-induced antibacterial activity against Mycobacterium smegmatis mc2 155 ATCC 700084 assessed as Cefotaxime MIC at 60 uM incubated for 48 hrs by alamarblue dye based broth microdilution method (reference value: 128 ug/ml); format: functional; outline: as §1
[12] = test system: Mycolicibacterium smegmatis; experiment: Antibacterial activity against Mycobacterium smegmatis mc2 155 ATCC 700084 assessed as inhibition of bacterial growth incubated for 48 hrs by alamarblue dye based broth microdilution method; format: functional
Outline: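 Inoculum from 48 h cultures set to 5 x 10^5 CFU/mL in 7H9 + ADC. Compound in DMSO two-fold serially diluted from 200 µM top concentration. Stationary 37 °C for 48 h, then alamarBlue for 8 h at 37 °C. MIC is the lowest concentration with no viable bacteria (blue, not pink). Duplicate wells, at least two independent repeats.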

[13] = test system: Mycolicibacterium smegmatis; experiment: Potentiation of oxacillin-induced antibacterial activity against Mycobacterium smegmatis mc2 155 ATCC 700084 assessed as fold reduction in oxacillin MIC at 60 uM incubated for 48 hrs by alamarblue dye based broth microdilution method; format: functional; outline: as §1
[14] = Hemolytic activity in sheep RBC assessed as hemolysis at 500 uM measured after 1 hr by UV spectrometer analysis; format: ADME, cell-based, Ovis aries, Erythrocyte; settings: sheep red blood cells (erythrocytes), read-out: Activity
Outline: (§2)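 Mechanically defibrinated sheep blood was centrifuged, and the cells were washed and resuspended in PBS three times, then diluted 10-fold. Compound was added from DMSO stock. Controls were 1% Triton X (100% lysis) and PBS (zero lysis). Samples were incubated 1 h at 37 °C with shaking at 200 rpm, then centrifuged. Supernatant was diluted 40-fold in distilled water and read at A540. Run in duplicate, repeated at least twice.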

[15] = Hemolytic activity in sheep RBC assessed as hemolysis at 200 uM measured after 1 hr by UV spectrometer analysis; format: ADME, cell-based, Ovis aries, Erythrocyte; settings: sheep red blood cells (erythrocytes), read-out: Activity; outline: as §2

Nc1nccc(-c2c[nH]c3cccc(Br)c23)n1
IC50 [1]: > 50 µM
EC50 [2]: > 50 µM

Nc1nccc(-c2c[nH]c3c(Br)cccc23)n1
IC50 [1]: 26 µM
EC50 [2]: > 50 µM

Nc1nccc(-c2c[nH]c3ccc(Cl)cc23)n1
IC50 [1]: 18.3 µM
EC50 [2]: > 50 µM

Nc1nccc(-c2c[nH]c3ccc(F)cc23)n1
IC50 [1]: 16 µM
EC50 [2]: > 50 µM

Nc1nccc(-c2c[nH]c3cc(Cl)ccc23)n1
IC50 [1]: 26.6 µM
EC50 [2]: > 50 µM

CCCn1cc(-c2ccnc(N)n2)c2cc(Br)ccc21
IC50 [1]: 15.1 µM
EC50 [2]: > 50 µM

CCCn1cc(-c2ccnc(N)n2)c2ccc(I)cc21
IC50 [1]: > 50 µM
EC50 [2]: > 50 µM

CCCCn1cc(-c2ccnc(N)n2)c2cc(Br)ccc21
IC50 [1]: 22.7 µM
EC50 [2]: > 50 µM

Nc1nccc(-c2c[nH]c3cc(F)ccc23)n1
IC50 [1]: 21.6 µM
EC50 [2]: > 50 µM

CC(C)Cn1cc(-c2ccnc(N)n2)c2ccc(Br)cc21
IC50 [1]: 50.4 µM
EC50 [2]: > 50 µM

CNc1nccc(-c2c[nH]c3ccc(Br)cc23)n1
fold change (FC) [3]: 2
IC50 [1]: 25.5 µM
MIC [4]: 512 µg/mL
fold change (FC) [5]: 0
fold change (FC) [6]: 0
MIC [7]: 16 µg/mL
EC50 [2]: 45 µM
fold change (FC) [8]: 2
MIC [9]: 64 µg/mL
MIC [10]: 256 µg/mL
MIC [11]: 64 µg/mL
MIC [12]: ≥ 200 µM
fold change (FC) [13]: 2

CCn1cc(-c2ccnc(N)n2)c2cc(Br)ccc21
IC50 [1]: 37.1 µM
EC50 [2]: > 50 µM

Nc1nccc(-c2c[nH]c3ccc(I)cc23)n1
fold change (FC) [3]: 2
IC50 [1]: 13.1 µM
MIC [4]: 512 µg/mL
fold change (FC) [5]: 0
fold change (FC) [6]: 0
MIC [7]: 16 µg/mL
EC50 [2]: 28.1 µM
fold change (FC) [8]: 0
MIC [9]: 128 µg/mL
MIC [10]: 512 µg/mL
MIC [11]: 64 µg/mL
MIC [12]: ≥ 200 µM
fold change (FC) [13]: 0

Cn1cc(-c2ccnc(N)n2)c2cc(Br)ccc21
fold change (FC) [3]: 8
IC50 [1]: 27.8 µM
MIC [4]: 64 µg/mL
fold change (FC) [5]: 2
fold change (FC) [6]: 8
MIC [7]: 8 µg/mL
EC50 [2]: > 50 µM
fold change (FC) [8]: 4
MIC [9]: 32 µg/mL
MIC [10]: 256 µg/mL
MIC [11]: 16 µg/mL
MIC [12]: ≥ 200 µM
fold change (FC) [13]: 2

CCn1cc(-c2ccnc(N)n2)c2ccc(Br)cc21
IC50 [1]: 39.1 µM
EC50 [2]: > 50 µM

CCNc1nccc(-c2c[nH]c3ccc(Br)cc23)n1
fold change (FC) [3]: 0
IC50 [1]: 14.2 µM
MIC [4]: 512 µg/mL
fold change (FC) [5]: 0
fold change (FC) [6]: 0
MIC [7]: 16 µg/mL
EC50 [2]: 39.3 µM
fold change (FC) [8]: 2
MIC [9]: 64 µg/mL
MIC [10]: 512 µg/mL
MIC [11]: 128 µg/mL
MIC [12]: ≥ 200 µM
fold change (FC) [13]: 0

CCCn1cc(-c2ccnc(N)n2)c2ccc(Br)cc21
IC50 [1]: 34.5 µM
EC50 [2]: > 50 µM

Cc1ccc2[nH]cc(-c3ccnc(N)n3)c2c1
IC50 [1]: 15.7 µM
EC50 [2]: > 50 µM

Cn1cc(-c2ccnc(N)n2)c2ccc(Br)cc21
IC50 [1]: 26.7 µM
EC50 [2]: > 50 µM

CC(C)Cn1cc(-c2ccnc(N)n2)c2cc(Br)ccc21
IC50 [1]: 14.9 µM
EC50 [2]: > 50 µM

Nc1nc(-c2c[nH]c3ccc(Br)cc23)c[nH]1
IC50 [1]: 9.5 µM
EC50 [2]: > 50 µM
MIC [12]: 100 µM (≈ 27.7 µg/mL)

CN(C)c1nccc(-c2c[nH]c3ccc(Br)cc23)n1
fold change (FC) [3]: 0
IC50 [1]: 14.3 µM
MIC [4]: 512 µg/mL
fold change (FC) [5]: 0
fold change (FC) [6]: 0
MIC [7]: 16 µg/mL
EC50 [2]: 35.7 µM
fold change (FC) [8]: 2
MIC [9]: 64 µg/mL
MIC [10]: 512 µg/mL
MIC [11]: 128 µg/mL
MIC [12]: ≥ 200 µM
fold change (FC) [13]: 0

Nc1nccc(-c2c[nH]c3cc(I)ccc23)n1
fold change (FC) [3]: 0
IC50 [1]: 13.2 µM
MIC [4]: 512 µg/mL
fold change (FC) [5]: 0
fold change (FC) [6]: 0
MIC [7]: 16 µg/mL
EC50 [2]: 29.4 µM
fold change (FC) [8]: 0
MIC [9]: 128 µg/mL
MIC [10]: 512 µg/mL
MIC [11]: 128 µg/mL
MIC [12]: ≥ 200 µM
fold change (FC) [13]: 0

CCCCn1cc(-c2ccnc(N)n2)c2ccc(Br)cc21
IC50 [1]: > 50 µM
hemolysis at 1 h, 500 µM [14]: 73%
hemolysis at 1 h, 200 µM [15]: 56%
EC50 [2]: > 50 µM

CCCCCn1cc(-c2ccnc(N)n2)c2cc(Br)ccc21
IC50 [1]: > 50 µM
EC50 [2]: > 50 µM

Nc1nccc(-c2cn(Cc3ccccc3)c3cc(Br)ccc23)n1
IC50 [1]: 27.3 µM
EC50 [2]: > 50 µM

Nc1ncc(-c2c[nH]c3ccc(Cl)cc23)[nH]1
IC50 [1]: 16 µM
EC50 [2]: > 50 µM

Nc1ncc(-c2c[nH]c3cc(Cl)ccc23)[nH]1
IC50 [1]: 10.3 µM
EC50 [2]: 33.7 µM

Nc1ncc(-c2c[nH]c3ccc(F)cc23)[nH]1
IC50 [1]: 40.2 µM
EC50 [2]: > 50 µM

Nc1nccc(-c2c[nH]c3ccccc23)n1
IC50 [1]: 29.5 µM
EC50 [2]: > 50 µM

Nc1nccc(-c2c[nH]c3ccc(Br)cc23)n1 [MERIDIANIN C]
IC50 [1]: 22.7 µM
EC50 [2]: > 50 µM

Nc1nccc(-c2c[nH]c3cc(Br)ccc23)n1 [MERIDIANIN D]
fold change (FC) [3]: 0
IC50 [1]: 21.5 µM
hemolysis at 1 h, 500 µM [14]: 13%
hemolysis at 1 h, 200 µM [15]: 8%
fold change (FC) [5]: 0
fold change (FC) [6]: 0
EC50 [2]: 51 µM
fold change (FC) [8]: 0
MIC [12]: 200 µM (≈ 57.8 µg/mL)
fold change (FC) [13]: 0
